Values after ≈ are worked out from the molar mass of the structure shown.
What was measured:
[1] = Cytotoxicity against human FS5 cells assessed as cell survival after 48 hrs by MTT assay relative to control; type: cell-based; set-up: concentration or dose not given beside the values; settings: read-out: Survival
In short: (§1)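 FS-5 foreskin fibroblasts and HeLa cervical carcinoma cells were grown in DMEM with 10% heat-inactivated FCS, antibiotics and glutamine at 37 °C under 5% CO₂. They were seeded at 2 × 10⁴ cells/well and held 24 h, then exposed for 48 h to compound in medium with 2% FCS. MTT (5 mg/mL stock in PBS) went on for 4 h, then SDS/DMF lysis overnight, and A570 was read.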

[2] = system: HeLa; experiment: Cytotoxicity against human HeLa cells assessed as cell survival after 48 hrs by MTT assay relative to control; type: functional; set-up: concentration or dose not given beside the values; in short: as §1
[3] = system: OVCAR-3; experiment: Cytotoxicity against human OVCAR-3 cells assessed as cell survival after 48 hrs by MTT assay relative to control; type: functional; set-up: concentration or dose not given beside the values
In short: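 OVCAR-3 (human ovarian adenocarcinoma) cells were kept in RPMI 1640 with 10% heat-inactivated FCS, streptomycin, penicillin and 2 mM glutamine at 37 °C under 5% CO₂. They were seeded at 2 × 10⁴ cells/well and grown 24 h. The medium was then swapped for one holding compound and 2% FCS for 48 h. MTT (5 mg/mL stock in PBS) went on for 4 h in serum-free medium, then SDS/DMF lysis overnight, and absorbance was read at 570 nm.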

[4] = system: OVCAR-3; experiment: Cytotoxicity against human OVCAR-3 cells after 48 hrs by MTT assay; type: functional, cell-based; settings: OVCAR-3, 48 h
In short: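 OVCAR-3 ovarian adenocarcinoma cells kept in RPMI 1640 with 10% heat-inactivated FCS, 100 µg/mL streptomycin, 100 IU/mL penicillin, 2 mM glutamine at 37 °C, 5% CO2. Plated at 2 × 10⁴ cells/well and cultured 24 h, then treated 48 h in 2% FCS medium. After washing, MTT incubation 4 h, overnight lysis in 20% SDS/50% DMF, absorbance at 570 nm.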

[5] = Cytotoxicity against human FS5 cells after 48 hrs by MTT assay; type: cell-based; settings: FS5, 48 h
In short: (§2)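 FS-5 foreskin fibroblasts and HeLa cervical carcinoma cells grown in DMEM with 10% heat-inactivated FCS, penicillin, streptomycin, glutamine (37 °C, 5% CO2). Seeded at 2 × 10⁴ cells/well and left 24 h, then exposed 48 h to compounds in medium with 2% FCS. Washed, MTT added for 4 h at 37 °C, lysed overnight in SDS/DMF, A570 read.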

[6] = system: HeLa; experiment: Cytotoxicity against human HeLa cells after 48 hrs by MTT assay; type: functional, cell-based; in short: as §2
[7] = system: OVCAR-3; experiment: Cytotoxicity against human OVCAR-3 cells assessed as cell survival at 10 ug/ml after 48 hrs by MTT assay relative to control; type: functional; settings: OVCAR-3, 48 h, read-out: Survival
[8] = Cytotoxicity against human FS5 cells assessed as cell survival at 10 ug/ml after 48 hrs by MTT assay relative to control; type: cell-based; settings: read-out: Survival
[9] = system: HeLa; experiment: Cytotoxicity against human HeLa cells assessed as cell survival at 10 ug/ml after 48 hrs by MTT assay relative to control; type: functional; settings: read-out: Survival

Row | Compound | viability at 48 h [1] [%] | Survival [2] [%] | Survival [3] [%] | IC50 [4] [µg/mL] | IC50 [5] [µg/mL] | IC50 [6] [µg/mL] | viability at 10 µg/mL [7] [%] | viability at 48 h, 10 ug/ml [8] [%] | viability at 10 µg/mL [9] [%]
1 | C=C(C)[C@@H]1CC[C@]2(C(=O)O)CC[C@]3(C)[C@H](CC[C@@H]4[C@@]5(C)[C@@H](CO)[C@H](O)C(C)(C)[C@@H]5CC[C@]43C)[C@@H]12 | 43 | 22 | 25 |  |  |  |  |  | 
2 | C=C(C)[C@@H]1CC[C@]2(C(=O)O)CC[C@]3(C)[C@H](CC[C@@H]4[C@@]5(C)CC[C@H](O)C(C)(C)[C@@H]5CC[C@]43C)[C@@H]12 [BETULINIC ACID] | 39 | 25 | 0 | 0.9 (≈ 1.97 µM) | 20.7 (≈ 45.3 µM) | 0.8 (≈ 1.75 µM) |  |  | 
3 | C=C(C)[C@@H]1CC[C@]2(C(=O)O)CC[C@]3(C)[C@H](CC[C@@H]4[C@@]5(C)C=CC(C)(C)[C@@H]5CC[C@]43C)[C@@H]12 | 33 | 17 | 0 | 3.5 (≈ 8.24 µM) | 22.7 (≈ 53.5 µM) | 7.1 (≈ 16.7 µM) |  |  | 
4 | C=C(C)[C@@H]1CC[C@]2(C(=O)O)CC[C@]3(C)[C@H](CC[C@@H]4[C@@]5(C)CCC(C)(C)[C@@H]5CC[C@]43C)[C@@H]12 | 85 | 48 | 55 |  |  |  |  |  | 
5 | COc1cccc2c1C(=O)c1c(O)c3c(c(O)c1C2=O)C[C@@](O)(C(=O)CO)C[C@@H]3O[C@H]1C[C@H](N)[C@H](O)[C@H](C)O1 [DOXORUBICIN] |  |  |  |  |  |  | 21 | 56 | 19
6 | C=C(C)[C@@H]1CC[C@]2(C(=O)O)CC[C@]3(C)[C@H](CC[C@@H]4[C@@]5(C)CC(=O)C(C)(C)[C@@H]5CC[C@]43C)[C@@H]12 | 16 | 4 | 0 | 2.8 (≈ 6.35 µM) | 11.3 (≈ 25.6 µM) | 6.6 (≈ 15 µM) |  |  | 
7 | C=C(C)[C@@H]1CC[C@]2(C(=O)O)CC[C@]3(C)[C@H](CC[C@@H]4[C@@]5(C)C[C@H](O)C(C)(C)[C@@H]5CC[C@]43C)[C@@H]12 | 67 | 18 | 0 | 4.7 (≈ 10.6 µM) | 29.6 (≈ 66.9 µM) | 9.1 (≈ 20.6 µM) |  |  | 
8 | C=C(C)[C@@H]1CC[C@]2(C(=O)O)CC[C@]3(C)[C@H](CC[C@@H]4[C@@]5(C)C(C(=O)O)=CC(C)(C)[C@@H]5CC[C@]43C)[C@@H]12 | 87 | 50 | 51 |  |  |  |  |  | 
9 | C=C(C)[C@@H]1CC[C@]2(C(=O)O)CC[C@]3(C)[C@H](CC[C@@H]4[C@@]5(C)[C@@H](C(=O)O)[C@H](O)C(C)(C)[C@@H]5CC[C@]43C)[C@@H]12 [CEANOTHIC ACID] | 81 | 65 | 68 |  |  |  |  |  | 
